Test results as given in ChEMBL document CHEMBL4196017, “Design, synthesis and identification of silicon-containing HCV NS5A inhibitors with pan-genotype activity” (Eur J Med Chem, 2018).

Columns and labels:
Mus musculus [1] = assay: Toxicity in ICR mouse assessed as lymphocyte level in serum at 150 mg/kg, po administered via gavage once daily for 14 days (reference value: 57.65 +/- 13.53%); type: organism-based; details: in vivo, 336 h
Outline: (§1)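 Haematology on abdominal aortic blood taken at necropsy under ether anaesthesia after 14 daily gavage doses (20 ml/kg) in ICR mice, 5 per sex per group, vehicle control. Parameters: WBC, RBC, haemoglobin, platelets, reticulocyte ratio and differential leukocyte counts; mean ± SD, n = 10.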

Mus musculus [2] = assay: Toxicity in ICR mouse assessed as total bile acid level at 150 mg/kg, po administered via gavage once daily for 14 days (reference value: 5.67 +/- 2.45 umol/L); type: organism-based; details: in vivo, 336 h
Mus musculus [3] = assay: Toxicity in ICR mouse assessed as direct bilirubin level in serum at 150 mg/kg, po administered via gavage once daily for 14 days (reference value: 7.6 +/- 0.59 umol/L); type: organism-based; details: in vivo, 336 h
Mus musculus [4] = assay: Toxicity in ICR mouse assessed as platelet count at 150 mg/kg, po administered via gavage once daily for 14 days (reference value: 1260.3 +/- 137.87 10^9/L); type: organism-based; details: in vivo, 336 h; outline: as §1
Mus musculus [5] = assay: Toxicity in ICR mouse assessed as liver weight at 150 mg/kg, po administered via gavage once daily for 14 days (reference value: 4.365 +/- 0.222 g); type: organism-based; details: in vivo, 336 h
Mus musculus [6] = assay: Toxicity in ICR mouse assessed as albumin level in serum at 150 mg/kg, po administered via gavage once daily for 14 days (reference value: 25.87 +/- 1.67 g/l); type: organism-based; details: in vivo, 336 h
Outline: (§2)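 ICR mice, 5 males + 5 females per group, dosed by gavage once daily at 150 mg/kg (20 ml/kg) or vehicle for 14 days; killed after the 14th dose; blood from abdominal aorta under ether anaesthesia for hematology and clinical chemistry; mean ± SD, n = 10.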

Mus musculus [7] = assay: Toxicity in ICR mouse assessed as basophil level in serum at 150 mg/kg, po administered via gavage once daily for 14 days (reference value: 0.02 +/- 0.04%); type: organism-based; details: in vivo, 336 h; outline: as §2
Mus musculus [8] = assay: Toxicity in ICR mouse assessed as kidney weight at 150 mg/kg, po administered via gavage once daily for 14 days (reference value: 1.51 +/- 0.211 g); type: organism-based; details: in vivo, 336 h
Mus musculus [9] = assay: Toxicity in ICR mouse assessed as total protein level in serum at 150 mg/kg, po administered via gavage once daily for 14 days (reference value: 53.97 +/- 1.56 g/l); type: organism-based; details: in vivo, 336 h
Mus musculus [10] = assay: Toxicity in ICR mouse assessed as effect on food consumption at 150 mg/kg, po administered via gavage once daily for 14 days; type: organism-based; details: in vivo, 336 h
Outline: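 ICR mice, 5 male + 5 female per group, gavage once daily for 14 days, vehicle control; food intake recorded on day 1 of dosing and then twice weekly, with daily clinical observation.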

Mus musculus [11] = assay: Toxicity in ICR mouse assessed as neutrophil level in serum at 150 mg/kg, po administered via gavage once daily for 14 days (reference value: 27.74 +/- 16.27%); type: organism-based; details: in vivo, 336 h; outline: as §1
Nonstructural protein 5A = target: T1, Nonstructural protein 5A (Hepatitis C virus, UniProt Q5L478); assay: Inhibition of NS5A in HCV genotype 6a; design: species or system Hepatitis C virus subtype 6a
T1 sequence (Q5L478 whole entry): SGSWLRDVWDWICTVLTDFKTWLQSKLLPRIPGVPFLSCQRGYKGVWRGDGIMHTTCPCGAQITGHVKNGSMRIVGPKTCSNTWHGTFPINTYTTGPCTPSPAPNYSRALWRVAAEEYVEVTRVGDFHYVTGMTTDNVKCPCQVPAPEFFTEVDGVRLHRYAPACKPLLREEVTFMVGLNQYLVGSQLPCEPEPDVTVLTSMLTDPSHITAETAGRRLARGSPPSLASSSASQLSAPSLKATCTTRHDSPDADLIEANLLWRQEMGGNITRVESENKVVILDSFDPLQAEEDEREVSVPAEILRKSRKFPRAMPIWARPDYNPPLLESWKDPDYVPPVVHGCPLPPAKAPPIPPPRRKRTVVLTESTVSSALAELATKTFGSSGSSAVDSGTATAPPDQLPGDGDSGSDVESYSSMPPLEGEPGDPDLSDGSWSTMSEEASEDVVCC

Structure (SMILES)	Activity (Mus musculus [1]) [%]	Activity (Mus musculus [2]) [µmol/L]	Activity (Mus musculus [3]) [µmol/L]	Activity (Mus musculus [4]) [×10⁹ /L]	Activity (Mus musculus [5]) [g]	Activity (Mus musculus [6]) [g/L]	Activity (Mus musculus [7]) [%]	Activity (Mus musculus [8]) [g]	Activity (Mus musculus [9]) [g/L]	Activity (Mus musculus [10])	Activity (Mus musculus [11]) [%]	EC50 (Nonstructural protein 5A) [nM]
CC[Si](CC)(CC)c1ccc(N2[C@H](c3ccc(NC(=O)[C@@H]4CCCN4C(=O)[C@@H](NC(=O)OC)C(C)C)cc3)CC[C@H]2c2ccc(NC(=O)[C@@H]3CCCN3C(=O)[C@@H](NC(=O)OC)C(C)C)cc2)cc1	52.54	10.5	8.57	1263.4	4.346	25.38	0.02	1.579	52.31	Non-Toxic	33.12	
COC(=O)N[C@H](C(=O)N1CCC[C@H]1C(=O)Nc1ccc([C@@H]2CC[C@@H](c3ccc(NC(=O)[C@@H]4CCCN4C(=O)[C@@H](NC(=O)OC)C(C)C)cc3)N2c2ccc(C(C)(C)C)cc2)cc1)C(C)C [OMBITASVIR]												0.055
